ChEMBL document CHEMBL1121680, “2,4-Diamino-5-benzylpyrimidines and analogues as antibacterial agents. 5. 3',5'-Dimethoxy-4'-substituted-benzyl analogues of trimethoprim” (J Med Chem, 1981)

How the values were obtained:
[1] = target: T1, Dihydrofolate reductase (Rattus norvegicus) (UniProt Q920D2); assay: Compound was tested for inhibitory activity against Dihydrofolate reductase of rat liver at 1000 µM; settings: 1000 M
T1 sequence (whole entry): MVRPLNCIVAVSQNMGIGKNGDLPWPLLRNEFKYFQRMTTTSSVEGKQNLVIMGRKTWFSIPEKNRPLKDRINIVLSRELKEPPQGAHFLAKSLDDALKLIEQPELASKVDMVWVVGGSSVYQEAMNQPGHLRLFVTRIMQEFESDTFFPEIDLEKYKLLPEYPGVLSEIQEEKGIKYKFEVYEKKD

Dihydrofolate reductase [2] = target: T2, Dihydrofolate reductase (Rattus norvegicus, UniProt Q920D2); assay: Inhibition of rat liver Dihydrofolate reductase.; settings: read-out: I50
T2 sequence (Q920D2 whole entry): T1 sequence (whole entry)

[3] = target: T1, Dihydrofolate reductase (Rattus norvegicus); assay: Compound was tested for inhibitory activity against Dihydrofolate reductase of rat liver at 40000 M
[4] = target: T1, Dihydrofolate reductase (Rattus norvegicus); assay: Percent inhibition of compound against Dihydrofolate Reductase(DHFR) of rat liver at 40000 M
[5] = target: T1, Dihydrofolate reductase (Rattus norvegicus); assay: Percent inhibition of compound against Dihydrofolate Reductase of rat liver at 16000 M
Oryctolagus cuniculus = assay: Peak serum concentration reached within 1 hr of administration of 5 mg/kg oral dose; type: functional, organism-based; parameters: dose 5 mg/kg
[6] = target: T1, Dihydrofolate reductase (Rattus norvegicus); assay: PCompound was tested for inhibitory activity against Dihydrofolate reductase of rat liver at 40000 M
[7] = target: T1, Dihydrofolate reductase (Rattus norvegicus); assay: Compound was tested for inhibitory activity against Dihydrofolate reductase of rat liver at 10000; settings: concentration not given here
Klebsiella pneumoniae [8] = assay: Antimicrobial activity against Klebsiella pneumoniae CN3632 in mice in experiment 1; type: functional, Mus musculus
Escherichia coli [9] = assay: Antimicrobial activity against Escherichia coli CN348 in mice in experiment 3; type: functional, Mus musculus
Mus musculus [10] = assay: Concentration of compound in serum of mouse 90 min after oral administration of 2 mg dose; type: functional, organism-based
In short: (§1)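 Single po dose (10 or 2 mg per mouse) to groups of three mice (18–20 g); ~0.2 mL blood drawn from supraorbital plexus at 10–360 min and pooled; serum drug level assayed microbiologically with Bacillus pumilus as test organism. Half-life calculated from curve slopes once compound apparently evenly distributed.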

Escherichia coli [11] = assay: Antimicrobial activity against Escherichia coli CN348 in mice in experiment 1; type: functional, Mus musculus
Mus musculus [12] = assay: Concentration of compound in serum of mouse 180 min after oral administration of 2 mg dose; type: functional, organism-based; in short: as §1
Mus musculus [13] = assay: Concentration of compound in serum of mouse 10 min after oral administration of 10 mg dose; type: functional, organism-based; in short: as §1
Mus musculus [14] = assay: Concentration of compound in serum of mouse 10 min after oral administration of 2 mg dose; type: functional, organism-based; in short: as §1
Mus musculus [15] = assay: Concentration of compound in serum of mouse 360 min after oral administration of 2 mg dose; type: functional, organism-based; in short: as §1
Streptococcus pyogenes [16] = assay: Antimicrobial activity against streptococcus pyogenes CN10 in mice in experiment 3; type: functional, Mus musculus
Mus musculus [17] = assay: Concentration of compound in serum of mouse 30 min after oral administration of 2 mg dose; type: functional, organism-based; in short: as §1
Staphylococcus aureus [18] = assay: Antimicrobial activity against Staphylococcus aureus CN491 in mice in experiment 1; type: functional, Mus musculus
Mus musculus [19] = assay: Concentration of compound in serum of mouse 90 min after oral administration of 10 mg dose; type: functional, organism-based; in short: as §1
Mus musculus [20] = assay: Half-life in serum of mice after oral administration of 2 mg dose; type: functional, organism-based; in short: as §1
Staphylococcus aureus [21] = assay: Antimicrobial activity against Staphylococcus aureus CN491 in mice in experiment 3; type: functional, Mus musculus
Proteus vulgaris [22] = assay: Antimicrobial activity against Proteus vulgaris CN329 in mice in experiment 2; type: functional, Mus musculus
Escherichia coli [23] = assay: Antimicrobial activity against Escherichia coli CN348 in mice in experiment 2; type: functional, Mus musculus
Mus musculus [24] = assay: Concentration of compound in serum of mouse 360 min after oral administration of 10 mg dose; type: functional, organism-based; in short: as §1
Klebsiella pneumoniae [25] = assay: Antimicrobial activity against Klebsiella pneumoniae CN3632 in mice in experiment 3; type: functional, Mus musculus
Proteus vulgaris [26] = assay: Antimicrobial activity against Proteus vulgaris CN329 in mice in experiment 1; type: functional, Mus musculus
Mus musculus [27] = assay: Half-life in serum of mice after oral administration of 10 mg dose; type: functional, organism-based; in short: as §1
Streptococcus pyogenes [28] = assay: Antimicrobial activity against streptococcus pyogenes CN10 in mice in experiment 2; type: functional, Mus musculus
Staphylococcus aureus [29] = assay: Antimicrobial activity against Staphylococcus aureus CN491 in mice in experiment 2; type: functional, Mus musculus
Mus musculus [30] = assay: Concentration of compound in serum of mouse 180 min after oral administration of 10 mg dose; type: functional, organism-based; in short: as §1
Mus musculus [31] = assay: Concentration of compound in serum of mouse 30 min after oral administration of 10 mg dose; type: functional, organism-based; in short: as §1
Dihydrofolate reductase [32] = target: T3, Dihydrofolate reductase (Escherichia coli, UniProt P0ABQ4); assay: Compound was tested for inhibitory activity against Dihydrofolate reductase of E. coli; Value ranges from 0.5-0.7M; settings: read-out: I50
T3 sequence (P0ABQ4 whole entry): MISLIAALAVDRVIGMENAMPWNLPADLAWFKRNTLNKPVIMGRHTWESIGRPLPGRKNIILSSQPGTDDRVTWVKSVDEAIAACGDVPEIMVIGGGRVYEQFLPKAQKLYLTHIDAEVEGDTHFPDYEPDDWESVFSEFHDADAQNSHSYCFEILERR

Dihydrofolate reductase [33] = target: T2, Dihydrofolate reductase; assay: Compound was tested for inhibitory activity against Dihydrofolate Reductase of rat liver; settings: read-out: I50

COc1cc(Cc2cnc(N)nc2N)cc(OC)c1Oc1ccc(N)cc1
inhibition [1]: 8%

COc1cc(Cc2cnc(N)nc2N)cc(OC)c1OCCCCN1C(=O)c2ccccc2C1=O
IC50 (Dihydrofolate reductase [2]): 54 µM

CCOC(=O)COc1c(OC)cc(Cc2cnc(N)nc2N)cc1OC
inhibition [3]: 12%

COc1cc(Cc2cnc(N)nc2N)cc(OC)c1Oc1ccc([N+](=O)[O-])cc1
IC50 (Dihydrofolate reductase [2]): 50 µM

COc1cc(Cc2cnc(N)nc2N)cc(OC)c1OC(C)C
inhibition [4]: 9%

COC(=O)CCCCCOc1c(OC)cc(Cc2cnc(N)nc2N)cc1OC
IC50 (Dihydrofolate reductase [2]): 1100 µM

COc1cc(Cc2cnc(N)nc2N)cc(OC)c1OCCCN1C(=O)c2ccccc2C1=O
IC50 (Dihydrofolate reductase [2]): 69 µM

COc1cc(Cc2cnc(N)nc2N)cc(OC)c1OCc1ccccc1
IC50 (Dihydrofolate reductase [2]): 47 µM

COc1cc(Cc2cnc(N)nc2N)cc(OC)c1OCC1CO1 (centres undefined)
inhibition [5]: 23%

COCCOc1c(OC)cc(Cc2cnc(N)nc2N)cc1OC
Concentration (Oryctolagus cuniculus): 2 µg/mL | inhibition [6]: 16%

COc1cc(Cc2cnc(N)nc2N)cc(OC)c1OCCCO
inhibition [7]: 24%

COc1cc(Cc2cnc(N)nc2N)cc(OC)c1OCCCCl
ED50 (Klebsiella pneumoniae [8]): 1 mg mouse-1 | ED50 (Escherichia coli [9]): >10 mg mouse-1 | Concentration (Mus musculus [10]): 1.3 µg/mL | ED50 (Escherichia coli [11]): 6.2 mg mouse-1 | Concentration (Mus musculus [12]): 0.7 µg/mL | Concentration (Mus musculus [13]): 41 µg/mL | Concentration (Mus musculus [14]): 7 µg/mL | Concentration (Mus musculus [15]): 0.24 µg/mL | ED50 (Streptococcus pyogenes [16]): 7.2 mg mouse-1 | Concentration (Mus musculus [17]): 2.9 µg/mL | ED50 (Staphylococcus aureus [18]): 2.1 mg mouse-1 | Concentration (Mus musculus [19]): 26 µg/mL | T1/2 (Mus musculus [20]): 1.9 h | ED50 (Staphylococcus aureus [21]): 7.1 mg mouse-1 | ED50 (Proteus vulgaris [22]): >10 mg mouse-1 | IC50 (Dihydrofolate reductase [2]): 250 µM | ED50 (Escherichia coli [23]): 9.4 mg mouse-1 | Concentration (Mus musculus [24]): 7 µg/mL | ED50 (Klebsiella pneumoniae [25]): >10 mg mouse-1 | ED50 (Proteus vulgaris [26]): 8.2 mg mouse-1 | T1/2 (Mus musculus [27]): 2.4 h | ED50 (Streptococcus pyogenes [28]): 3.3 mg mouse-1 | ED50 (Staphylococcus aureus [29]): >10 mg mouse-1 | Concentration (Mus musculus [30]): 15 µg/mL | Concentration (Mus musculus [31]): 31 µg/mL

CCOc1c(OC)cc(Cc2cnc(N)nc2N)cc1OC
IC50 (Dihydrofolate reductase [32]): 0.0075 µM | IC50 (Dihydrofolate reductase [33]): 620 µM

COc1cc(Cc2cnc(N)nc2N)cc(OC)c1OCCCCCCN
IC50 (Dihydrofolate reductase [2]): 560 µM

COc1cc(Cc2cnc(N)nc2N)cc(OC)c1OCCCN1CCCCC1
inhibition [3]: 20%

COc1cc(Cc2cnc(N)nc2N)cc(OC)c1OCCN
inhibition [3]: 38%

CCCOc1c(OC)cc(Cc2cnc(N)nc2N)cc1OC
IC50 (Dihydrofolate reductase [33]): 250 µM

CCCCOc1c(OC)cc(Cc2cnc(N)nc2N)cc1OC
IC50 (Dihydrofolate reductase [2]): 580 µM
